High-throughput results as filed in PubChem.
HTR2A ag: agonists of mouse serotonin 5-HT2A receptor (HTR2A). CHO-K1 mHTR2A beta-arrestin complementation, luminescence; percent of 30 µM serotonin response. hit rate 0.66% among 360,000. P35363. AID 624169. activation, % at 7.6 µM;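 active = activation above a run cutoff, the mean activation of all tested compounds plus 3 SD, cut at about 14% in these data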;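 also: 0% = plate median of compound wells and 100% = 30 µM serotonin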
CCR6 antagonist: blocks CCL20-driven beta-arrestin recruitment at human CCR6; CHO-K1 CCR6 PathHunter beta-arrestin, luminescence, CCL20-stimulated; inhibition, % at 20 µM; hit rate 0.49% among 340,000;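 active = compounds whose inhibition of the agonist-driven luminescence signal at 20 µM reaches about 50%, limit read from the data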;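 also: cells stimulated with CCL20 at 14 nM final; plate controls were DMSO with CCL20 for no effect and DMSO without agonist for full effect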
APJ agonist: activates the human apelin receptor APJ. P35414. CHO-K1 APJ PathHunter beta-arrestin, luminescence; 0% DMSO wells, 100% apelin. activation, % at 20 µM. hit rate 0.11% among 330,000;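 active = activation more than six SD over the plate average, tested at 20 µM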;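 also: 0% = DMSO alone and 100% = apelin-13 at 10 nM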
Target sequence (P35414 whole entry, looked up): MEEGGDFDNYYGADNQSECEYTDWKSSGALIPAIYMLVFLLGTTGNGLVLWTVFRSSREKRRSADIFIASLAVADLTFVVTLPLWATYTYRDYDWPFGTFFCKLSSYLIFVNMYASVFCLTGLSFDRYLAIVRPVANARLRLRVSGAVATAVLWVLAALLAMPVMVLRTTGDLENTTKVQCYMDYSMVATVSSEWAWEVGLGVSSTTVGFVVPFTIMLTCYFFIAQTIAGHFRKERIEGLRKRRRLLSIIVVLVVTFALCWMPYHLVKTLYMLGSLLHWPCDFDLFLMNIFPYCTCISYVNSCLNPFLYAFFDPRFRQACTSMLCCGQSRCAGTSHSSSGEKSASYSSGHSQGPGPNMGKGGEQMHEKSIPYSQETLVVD
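Test system: CHO-K1 APJ beta-arrestin complementation cell line. Amount: cell density 1000 per well. Controls: DMSO negative, 10 nM Apelin-13 positive. Signal: luminescent beta-gal fragment complementation, chemiluminescent substrate. Read-out basis: agonist-driven arrestin binding to APJ. Timing: compound stimulation 90 min at 25 °C, detection 60 min.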
CXCR6 inh: CXCR6 (human) receptor inhibition | CHO-K1 PathHunter CXCR6 beta-arrestin, luminescence | O00574 | inhibition, % at 20 µM | hit rate 0.36% among 360,000 | AID 602244; in the data active = inhibition above about 34%, passing the limit was not always enough;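 also: antagonist mode with CXCL16 agonist at 10 nM final; 0% = 10 nM CXCL16 with DMSO and 100% = unstimulated wells without agonist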
APJ antagonist: antagonists of human APJ apelin receptor; P35414; CHO-K1 APJ beta-arrestin complementation, luminescence; inhibition, % at 20 µM; hit rate 0.32% among 330,000; AID 2521;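 active = inhibition above about 40% at 20 µM, limit read from the data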;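 also: cells challenged with 10 nM apelin-13 agonist together with compound; plate controls were apelin-13 plus DMSO wells for no effect and DMSO wells lacking apelin-13 for full effect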
EBI2 block: EBI2 (human) antagonism | inhibition, % at 5 µM | hit rate 0.81% among 360,000 | P32249 | EBI2 beta-arrestin recruitment, luminescence, 7a,25-OHC stimulated; in the data active = inhibition above about 38%;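 also: enzyme fragment complementation signal reports receptor beta-arrestin coupling in cells; 0% = agonist plus DMSO wells and 100% = wells without agonist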
Starred values were filed as active, the others as inactive; nt = not tested or not shown. Sampled rows, rich in hits. Any-hit rate of the full collection: about 2.1%.

SMILES	HTR2A ag	CCR6 antagonist	APJ agonist	CXCR6 inh	APJ antagonist	EBI2 block
CC(=O)N1CCN(Cc2nc3cc(Cl)ccc3c(=O)[nH]2)CC1	4	7	-1	-7	2	-6
N/C(=N\OC(=O)c1cccnc1)c1ccc(Cl)cc1Cl	-3	-9	4	-6	-61	-1
COc1cc2c(cc1OC)C(c1ccc(-c3ccc(Cl)c(Cl)c3)o1)=NCC2	-9	10	-1	-9	8	66*
Cc1nc(SCC(=O)c2ccc(F)cc2)n[nH]1	0	27	0	3	-8	-21
Cc1ccccc1C(=O)NC(=S)Nc1ccc(S(=O)(=O)N2CCN(C)CC2)cc1	-8	61*	-4	19	5	8
COc1ccc(/C=N\NC(=O)CCN2CCN(c3ccccc3)CC2)cc1OC	10	-7	0	-1	-5	4
O=C(Cn1ncc(Cl)c(Cl)c1=O)N1CCc2ccccc21	-8	17	nt	17	nt	43*
CC(=O)N1N=C(c2cccc([N+](=O)[O-])c2)OC1c1ccccc1Cl (stereo not given)	-1	50*	-11	32	12	11
COC(=O)CN1C(=O)NC2(CCCc3ccccc32)C1=O (stereo not given)	-4	2	-3	-12	11	-6
Cc1cc(C)n(CCC(=O)N/N=C/c2ccc(O)cc2O)n1	0	10	-1	-9	13	-8
O=C(/C=C/c1ccncc1)c1ccc(NC(=O)c2ccccc2F)cc1	0	69*	nt	40	nt	14
COc1ccccc1NS(=O)(=O)c1ccc(C(=O)NCC2(N(C)C)CCCCC2)cc1	-6	2	-2	7	13	1
O=C(/C(=C\c1ccccc1)c1nc2ccccc2[nH]1)c1ccc(Cl)cc1	-5	19	4	8	8	48*
O=C(NCc1ccccc1)N1CCN(c2ccc(Cl)c(Cl)c2)CC1	18*	9	-2	-3	4	17
COc1ccc(C(c2nnnn2C(C)(C)C)N2CCN(c3nc4ccccc4s3)CC2)cc1OC (stereo not given)	-3	-13	nt	2	nt	-1
Cc1cc2nc(C)n(CCCNC(=O)Nc3ccc(C#N)cc3)c2cc1C	44*	14	-3	6	11	3
Cc1cccc(NC(=O)/C=C/c2ccc([N+](=O)[O-])s2)c1	-3	3	nt	10	nt	26
COc1cccc(C(=O)Oc2cccc(N3C(=O)C4C5CC(C(Br)C5Br)C4C3=O)c2)c1 (stereo not given)	-3	2	-1	-8	-15	-7
O=C1C(=Cc2ccc(Cl)cc2)Cc2ccccc21	-6	nt	nt	2	nt	26
Cc1ccc(C(=O)ONc2ccc(N=NC(=O)c3ccccc3O)cc2)cc1	3	56*	-10	28	35	12
CCOC(=O)/C=C/C(=O)Nc1cccc([N+](=O)[O-])c1	-3	nt	-2	85*	7	-3
C=CCNc1nc(N2CCCCC2)c(C#N)c2c1CN(Cc1ccccc1)CC2	39*	-2	3	-2	2	13
O=C(c1ccco1)N1CCN(C(=S)Nc2ccccc2Cl)CC1	15*	2	-5	9	7	0
CCN(CC)S(=O)(=O)c1cccc(C(=O)Nc2ccc3c(c2)OCO3)c1	-1	-4	4	6	6	9
CC(C(=O)NCCS(=O)(=O)c1ccc(Br)cc1)S(=O)(=O)c1ccc(Cl)cc1 (stereo not given)	0	-2	-1	5	-1	2
SMILES	HTR2A ag	CCR6 antagonist	APJ agonist	CXCR6 inh	APJ antagonist	EBI2 block
CCCSc1nnc(NC(=O)c2nc(SC)ncc2Cl)s1	3	14	4	7	-11	-9
COC(=O)[C@@H]1[C@@H](C#N)C2(c3ccccc3-c3ccccc32)N(c2ccc(Cl)cc2)N1C#N	4	47	1	52*	7	17
CCCCCCCCSC1=CC(=O)C(OC)=C(OC)C1=O	1	nt	nt	39*	nt	-20
CC(=O)SC(C[N+](=O)[O-])c1cn(C(C)=O)c2ccccc12 (stereo not given)	-4	76*	-7	55*	-1	-7
Cc1[nH]n(-c2nc(-c3ccc(Cl)cc3)cs2)c(=O)c1N=Nc1ccc(O)cc1	-1	25	-4	24	23	51*
Cn1c(=O)c(Nc2ccc(O)cc2)c2c3c(cccc31)C(=O)c1ccccc1-2	-2	54*	-3	29	10	15
CC(C)C(=O)NC(=O)[C@@H]1CCCN1C(=O)/C=C/c1ccccc1	0	0	-2	-2	9	5
CCOC(=O)c1nc(Nc2ccccc2CC)c2ccccc2n1	-3	10	-4	-2	-8	-9
COc1ccc(C(O)CNc2ccc(C)cc2)cc1 (stereo not given)	-1	15	14	1	-16	66*
CN(/N=C/c1cc(Br)cc(Br)c1O)c1cccc(C(F)(F)F)n1	-5	nt	-3	58*	28	-6
CCN(CC)c1ccc(C(=S)N2CCN(c3ccccc3)CC2)cc1	-2	32	-6	6	6	64*
OC[C@H]1OC(Nc2ccc(N=Nc3ccccc3)cc2)[C@@H](O)[C@@H](O)[C@@H]1O (stereo not given in full)	-3	20	-5	12	12	6
Cc1ccc(S(=O)(=O)N2CCN(CCc3ccccc3)CC2)c(C)c1	-7	-9	-1	5	6	11
CC(C)Oc1cc(F)ccc1-c1cc(C(=O)Nc2ccccc2)[nH]n1	-1	nt	nt	-1	nt	25
CCOC(=O)N1CC=C2C(C#N)=C(N)C(C#N)(C#N)[C@H](c3ccc(OCC)c(OCC)c3)[C@H]2C1	-3	17	-3	6	22	20
Nc1nc(-c2ccccc2)c(N=Nc2ccccc2Cl)s1	-11	62*	-9	57*	40	29
COc1ccc(NC(=O)c2cc(S(=O)(=O)N3CCc4ccccc43)cn2C)c(OC)c1	3	9	2	-4	6	66*
CC(C)(C)c1ccc(C(=O)OCCNC(=O)c2c(Cl)nc3ccccn23)cc1	4	-4	-5	-9	5	3
Cc1nc2scc(-c3ccccc3)c2c(=O)n1N=C1C=CC(=O)C=C1	nt	99*	-1	nt	-1	nt
N#C/C(C(=O)Nc1ccc(Cl)cc1)=C(/S)Nc1ccccc1	6	8	2	1	0	57*
CC(C)(Oc1ccc(F)cc1)C(=O)OCC(=O)c1ccc(S(C)(=O)=O)cc1	-4	52*	-12	37	3	7
COc1ccc2sc(-c3ccccc3OC)c(-c3ccc(OCCN(C)C)cc3)c2c1	0	52*	nt	-3	nt	-2
